Assay results as given in ChEMBL document CHEMBL5058577, “EUbOPEN Chemogenomics Library 2 (Multiplex)” (2022).

Test system: HEK-293T
Experiment: Multiplex assay against HEK293T
Assay type: toxicity, cell-based
Details: human
Procedure, shortened: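 Hoechst33342, BioTracker Green Microtubule Cytoskeleton Dye, MitoTracker Red and Annexin V Alexa Fluor 680 were added to live cells at seeding, and imaging on a CQ1 microscope at 37°C and 5% CO2 followed compound addition. Gating by CellPathfinder machine learning separated cells into Hoechst high-intensity objects or normal cells, then normal cells into healthy, pyknosed or fragmented nuclei, then pyknosed cells into mitotic or apoptotic. Per cents of healthy-nucleus cells are reported for the tubulin, mitochondrial-mass and membrane-permeability phenotypes.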

[1] = 12 h, 1 µM, compound concentration 1 uM, replicate 1
[2] = 12 h, 1 µM, compound concentration 1 uM, replicate 2
[3] = 12 h, 10 µM, compound concentration 10 uM, replicate 1
[4] = 12 h, 10 µM, compound concentration 10 uM, replicate 2
[5] = 24 h, 1 µM, compound concentration 1 uM, replicate 1
[6] = 24 h, 1 µM, compound concentration 1 uM, replicate 2
[7] = 24 h, 10 µM, compound concentration 10 uM, replicate 1
[8] = 24 h, 10 µM, compound concentration 10 uM, replicate 2
[9] = 48 h, 1 µM, compound concentration 1 uM, replicate 1
[10] = 48 h, 1 µM, compound concentration 1 uM, replicate 2
[11] = 48 h, 10 µM, compound concentration 10 uM, replicate 1
[12] = 48 h, 10 µM, compound concentration 10 uM, replicate 2

## CCCCCCNC(=O)Nc1ccc(S(=O)(=O)Nc2ccc(CCNC[C@H](O)COc3ccc(O)cc3)cc2)cc1 [L-755507]
[1]
  Population Apoptotic (%): 35%
  Population Fragmented Nuclei (%): 8%
  Population Healthy Nuclei (%): 84%
  Population Hoechst High Intensity Objects (%): 7%
  Population Membrane Permeable-Phenotype (%): 0%
  Population Mitochondria Different-Phenotype (%): 39%
  Population Mitotic Cells (%): 64%
  Population Normal (%): 92%
  Population Pyknosed Nuclei (%): 7%
  Population Tubulin-Different-Phenotype (%): 28%
  Total Cell Count: 494
[2]
  Population Apoptotic (%): 31%
  Population Fragmented Nuclei (%): 6%
  Population Healthy Nuclei (%): 83%
  Population Mitochondria Different-Phenotype (%): 64%
  Population Mitotic Cells (%): 68%
  Population Pyknosed Nuclei (%): 10%
  Population Tubulin-Different-Phenotype (%): 32%
  Total Cell Count: 403
[3]
  Population Apoptotic (%): 58%
  Population Fragmented Nuclei (%): 10%
  Population Healthy Nuclei (%): 74%
  Population Hoechst High Intensity Objects (%): 17%
  Population Membrane Permeable-Phenotype (%): 0%
  Population Mitochondria Different-Phenotype (%): 69%
  Population Mitotic Cells (%): 41%
  Population Normal (%): 82%
  Population Pyknosed Nuclei (%): 14%
  Population Tubulin-Different-Phenotype (%): 68%
  Total Cell Count: 384
[4]
  Population Apoptotic (%): 71%
  Population Fragmented Nuclei (%): 8%
  Population Healthy Nuclei (%): 79%
  Population Hoechst High Intensity Objects (%): 7%
  Population Mitochondria Different-Phenotype (%): 87%
  Population Mitotic Cells (%): 28%
  Population Normal (%): 92%
  Population Pyknosed Nuclei (%): 11%
  Population Tubulin-Different-Phenotype (%): 61%
  Total Cell Count: 341
[5]
  Population Apoptotic (%): 19%
  Population Fragmented Nuclei (%): 9%
  Population Healthy Nuclei (%): 80%
  Population Hoechst High Intensity Objects (%): 5%
  Population Membrane Permeable-Phenotype (%): 0%
  Population Mitochondria Different-Phenotype (%): 20%
  Population Mitotic Cells (%): 80%
  Population Normal (%): 94%
  Population Pyknosed Nuclei (%): 9%
  Population Tubulin-Different-Phenotype (%): 20%
  Total Cell Count: 634
[6]
  Population Apoptotic (%): 30%
  Population Fragmented Nuclei (%): 11%
  Population Hoechst High Intensity Objects (%): 4%
  Population Mitochondria Different-Phenotype (%): 42%
  Population Mitotic Cells (%): 70%
  Population Normal (%): 95%
  Population Pyknosed Nuclei (%): 7%
  Population Tubulin-Different-Phenotype (%): 22%
  Total Cell Count: 547
[7]
  Population Apoptotic (%): 26%
  Population Fragmented Nuclei (%): 8%
  Population Healthy Nuclei (%): 80%
  Population Hoechst High Intensity Objects (%): 14%
  Population Membrane Permeable-Phenotype (%): 0%
  Population Mitochondria Different-Phenotype (%): 59%
  Population Mitotic Cells (%): 73%
  Population Normal (%): 85%
  Population Pyknosed Nuclei (%): 11%
  Population Tubulin-Different-Phenotype (%): 42%
  Total Cell Count: 461
[8]
  Population Apoptotic (%): 48%
  Population Fragmented Nuclei (%): 7%
  Population Healthy Nuclei (%): 83%
  Population Hoechst High Intensity Objects (%): 9%
  Population Mitochondria Different-Phenotype (%): 68%
  Population Mitotic Cells (%): 51%
  Population Normal (%): 90%
  Population Pyknosed Nuclei (%): 9%
  Population Tubulin-Different-Phenotype (%): 51%
  Total Cell Count: 402
[9]
  Population Apoptotic (%): 10%
  Population Fragmented Nuclei (%): 12%
  Population Healthy Nuclei (%): 81%
  Population Hoechst High Intensity Objects (%): 3%
  Population Membrane Permeable-Phenotype (%): 2%
  Population Mitochondria Different-Phenotype (%): 16%
  Population Mitotic Cells (%): 89%
  Population Normal (%): 96%
  Population Pyknosed Nuclei (%): 6%
  Population Tubulin-Different-Phenotype (%): 15%
  Total Cell Count: 1052
[10]
  Population Apoptotic (%): 15%
  Population Fragmented Nuclei (%): 13%
  Population Healthy Nuclei (%): 80%
  Population Hoechst High Intensity Objects (%): 5%
  Population Mitochondria Different-Phenotype (%): 24%
  Population Mitotic Cells (%): 84%
  Population Normal (%): 94%
  Population Tubulin-Different-Phenotype (%): 20%
  Total Cell Count: 775
[11]
  Population Apoptotic (%): 46%
  Population Fragmented Nuclei (%): 15%
  Population Healthy Nuclei (%): 75%
  Population Hoechst High Intensity Objects (%): 11%
  Population Membrane Permeable-Phenotype (%): 1%
  Population Mitochondria Different-Phenotype (%): 36%
  Population Mitotic Cells (%): 53%
  Population Normal (%): 88%
  Population Pyknosed Nuclei (%): 9%
  Population Tubulin-Different-Phenotype (%): 32%
  Total Cell Count: 598
[12]
  Population Apoptotic (%): 65%
  Population Fragmented Nuclei (%): 13%
  Population Healthy Nuclei (%): 80%
  Population Hoechst High Intensity Objects (%): 8%
  Population Membrane Permeable-Phenotype (%): 0%
  Population Mitochondria Different-Phenotype (%): 47%
  Population Mitotic Cells (%): 34%
  Population Normal (%): 91%
  Population Pyknosed Nuclei (%): 5%
  Population Tubulin-Different-Phenotype (%): 39%
  Total Cell Count: 596
